Assay outcomes deposited in PubChem BioAssay by Sanford-Burnham Center for Chemical Genomics.
tim10-1 inh: inhibits growth of tim10-1 mutant yeast; 330,000 compounds, 2.2% hits; S. cerevisiae tim10-1 ts strain growth, BacTiter-Glo, 24 h; inhibition, % at 20 µM;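 active = inhibition of at least 40%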;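 note: mutant grown at 25 °C; 0% = DMSO wells with yeast and 100% = wells holding no yeast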
TIM10 inh: inhibits growth of TIM10 yeast strain. 330,000 compounds, 1.4% hits. inhibition, % at 10 µM. AID 463195. S. cerevisiae TIM10 strain growth, BacTiter-Glo luminescence, 24 h;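 active = inhibition of 40% or more at the single tested concentration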;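 note: wild-type TIM10 isogenic control strain grown at permissive 25 °C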
UPR CHOP act: activators of apoptotic arm of unfolded protein response (CHOP); CHO-CHOP luciferase reporter, UPR activation, luminescence; percent of tunicamycin response over DMSO baseline; activation, % at 10 µM; 330,000 compounds, 0.34% hits;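 active = at 10 µM dose, activation of 40% or more, normalized to positive control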;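 note: 100% = tunicamycin at 10 µg/mL and 0% = DMSO alone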
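Test system: CHO-CHOP cells, stable luciferase reporter of PERK-eIF2a-CHOP signalling | Quantity: 500 CHO-CHOP cells per well | Buffer or medium: F12 plus 10% serum | Compound dosing: 10 µM single point, 0.5% DMSO | Schedule: 6 h compound treatment, 37 °C | Signal: Luciferase luminescence | Control set: Tunicamycin high control, DMSO low control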
tim23-1 inh: inhibits growth of tim23-1 mutant yeast | S. cerevisiae tim23-1 growth, BacTiter-Glo luminescence, 24 h | inhibition, % at 20 µM | 330,000 compounds, 1.3% hits;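 active = growth inhibition of the mutant yeast at or above 50%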;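 note: temperature-sensitive mutant grown at 25 °C; plate controls were DMSO-treated mutant yeast for no effect and medium wells lacking yeast for full effect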
XBP1 UPR activ: adaptive UPR (XBP1) activation; AID 463104; activation, % at 20 µM; 330,000 compounds, 0.33% hits; CHO-XBP1 luciferase reporter, IRE1-XBP1 UPR activation, luminescence; percent of tunicamycin response, DMSO as zero;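 active = versus positive control, 20 µM dose yields 30% or more activation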;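 note: 100% = tunicamycin at 10 µg/mL and 0% = DMSO only wells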
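Signal: luciferase luminescence; Assay system: CHO-XBP1 luciferase reporter cells; Amount: one thousand reporter cells per well; Dosing: 20 µM single concentration, DMSO 1%; Benchmarks: high control tunicamycin 10 µg/mL final, low control DMSO vehicle only; Schedule: 6 h compound exposure at 37 °C, 5% CO2; Evaluation: percent activation relative to tunicamycin reference.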
tim10-1 confirm: confirmation of tim10-1 mutant yeast growth inhibitors. shares compounds with tim10-1 inh. S. cerevisiae tim10-1 ts strain growth, BacTiter-Glo, 24 h. inhibition, % at 20 µM. 7,400 compounds, 56% hits. AID 463213;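 active = inhibition of yeast growth at or above a set limit in either of two repeat tests at 20 µM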;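 note: tim10-1 mutant grown at permissive 25 °C to find synthetic lethal compounds; 0% = DMSO yeast wells and 100% = medium wells without yeast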
* hit, by the source's call; nt = not tested or not shown. Most compounds without a hit are left out; they make up all but 3.9% or so of the library.

SMILES | tim10-1 inh | TIM10 inh | UPR CHOP act | tim23-1 inh | XBP1 UPR activ | tim10-1 confirm
Cc1ccccc1-c1cccc([C@@H]2C[C@H]3CN(Cc4cccnc4)C(=O)[C@]34CCCN24)c1 | 19 | 17 | -2 | 14 | -2 | nt
COc1ccc(OC)c(S(=O)(=O)Nc2ccc(-c3ccc4nncn4n3)cc2)c1 | -17 | -1 | -2 | -8 | 4 | nt
COc1ccc(Cl)cc1NC(=O)CN1CCc2ccccc2C1 | 16 | 9 | 0 | 39 | -4 | nt
CCCN(CC(=O)Nc1cc(Cl)cc(Cl)c1)CC(=O)Nc1ccc(F)c(F)c1F | 51* | 37 | 3 | 37 | -2 | 29
CC/C(=N\Nc1ccc([N+](=O)[O-])cc1[N+](=O)[O-])c1ccc(O)cc1 | 35 | 20 | 1 | 18 | -4 | nt
N/C(=N\OC(=O)c1cc(Br)ccc1Cl)c1cccnc1 | 47* | 31 | 7 | -13 | -2 | 49*
CCCC(C)NC(=O)COc1ccc(S(=O)(=O)c2ccc(OCC(=O)NC(C)CCC)cc2)cc1 (configuration not stated) | 20 | -1 | 0 | 6 | -2 | nt
CSC1=C(C#N)C(c2ccccc2Cl)C2=C(N1)c1ccccc1C2=O (configuration not stated) | 46* | 30 | 2 | 47 | 2 | 28
Cc1nn(Cc2c(F)c(F)c(F)c(F)c2F)c(C)c1NC(=O)c1ccc(COc2ccc(Cl)cc2Cl)o1 | 49* | 37 | 4 | 35 | 1 | 41*
O=C(NC(=S)NCc1ccccc1)c1ccccc1Br | -3 | 12 | 1 | 43 | -2 | nt
Cn1nnc(NC(=S)NC(=O)c2cc(Cl)ccc2Cl)n1 | 41* | 11 | -2 | 41 | -3 | 0
Cc1nn2c(N3CCN(C(=O)c4ccco4)CC3)cc(C(C)(C)C)nc2c1-c1ccccc1 | 50* | 22 | 2 | 44 | -2 | 26
CCOC(=O)Cc1c(C)c2ccc(N(CC)CC)cc2oc1=O | 30 | 16 | 2 | 33 | 0 | nt
N#Cc1ccc(OCC(O)CN2CCC(C(O)(c3ccccc3)c3ccccc3)CC2)cc1 (configuration not stated) | -3 | -6 | 3 | 14 | 2 | nt
COc1ccccc1N1CCN(CCC(=O)Nc2ccc(F)cc2)CC1 | -2 | -11 | 3 | 6 | -3 | nt
CC1CCc2c(sc3ncnc(NCc4cccnc4)c23)C1 (configuration not stated) | 11 | 13 | 1 | 22 | 3 | nt
CCCCN(C)C(=O)c1cc2cc3ccc(OC)cc3nc2o1 | 7 | 8 | 3 | 18 | 0 | nt
COc1ccc(C2C=C(C34CC5CC(CC(C5)C3)C4)NC(=S)N2)cc1 (configuration not stated) | 43* | 22 | -2 | 35 | -1 | 30
Cc1noc(C)c1-c1csc(N2CCC(C(N)=O)CC2)n1 | 15 | -4 | 6 | 17 | 5 | nt
O=C(Nc1ccon1)c1cc2c(s1)CCCCCC2 | 52* | 33 | 5 | 43 | 4 | 40*
CCc1ccc(NC(=O)C/C(C)=N/NC(=O)COc2ccc(C)cc2Br)cc1 | 45* | 5 | 0 | 47 | 0 | 22
CCOc1cccc(/C=N/NC(=S)Nc2ccccc2[N+](=O)[O-])c1O | 46* | -3 | -7 | 8 | 1 | 24
O=C(NCCn1cccn1)C1CCC(=O)N(CCc2ccccc2)C1 (configuration not stated) | -3 | -7 | 1 | 2 | -1 | nt
O=C(CN(c1ccccc1)S(=O)(=O)c1ccccc1[N+](=O)[O-])Nc1cccnc1 | -2 | 11 | 0 | 4 | 1 | nt
Cc1ccc(C(=O)N/N=C/c2cn(Cc3ccccc3)c3ccccc23)cn1 | 28 | 24 | 2 | 26 | 0 | nt
SMILES | tim10-1 inh | TIM10 inh | UPR CHOP act | tim23-1 inh | XBP1 UPR activ | tim10-1 confirm
CCc1cc2cc3c(cc2nc1SCC(=O)Nc1c[nH]c(=O)[nH]c1=O)OCO3 | 8 | -17 | -1 | 0 | -1 | nt
COc1ccc(/C=C/c2ccc(=O)n(Cc3ccccc3)n2)cc1 | 40* | 0 | 1 | 22 | 10 | -1
CC(Sc1nnc(NC2CCCCC2)s1)C(=O)Nc1ccc2c(c1)C(=O)c1ccccc1C2=O (configuration not stated) | 42* | 17 | 4 | 23 | 8 | 19
O=S(=O)(NCCCSc1ccccc1)c1ccccc1F | 42* | 5 | 1 | 48 | 4 | 18
CC(=O)Nc1ccc(C2=NN(c3ccccc3)C(c3ccccc3)C2)cc1 (configuration not stated) | 30 | 20 | -1 | 30 | -1 | nt
Cc1ccc(N2Cc3ccccc3C2=S)cc1 | 42* | 3 | 2 | 31 | 1 | 26
O=C(c1ccco1)N1CCN(C(=O)c2ccc(-c3ccccc3Cl)o2)CC1 | -28 | -14 | 4 | 30 | 5 | nt
CC(C)(C)[C@H]1COC(=O)[C@H](NC(=O)OCC2c3ccccc3-c3ccccc32)C/C=C\C[C@@H](CC(=O)N(CCO)Cc2ccccc2)C(=O)N1 | 29 | -2 | 2 | 12 | -2 | nt
Cc1ccc(NC(=O)COC(=O)COc2cccc3c2OC(C)(C)C3)c(C)c1 | 11 | 1 | 1 | -3 | -5 | nt
CCCCOC(=O)CCn1c(=S)oc2ccccc21 | 11 | 10 | 2 | 25 | 2 | nt
Cc1nn(-c2ccccc2)c(C)c1NC(=O)COC(=O)/C=C/c1ccccc1 | 18 | 9 | 1 | -12 | -2 | nt
Cc1nn(Cc2ccc(Cl)cc2)c(C)c1NC(=O)c1c(-c2ccccc2)noc1C | 43* | 28 | 0 | 30 | -1 | 44*
O=C(c1cn(-c2ccccc2)nc1-c1ccc(Cl)s1)N1CCOCC1 | 44* | 21 | 3 | 25 | 0 | 25
Cc1cc(Nc2ccc(F)c(F)c2)nc(-c2ccccc2O)n1 | 17 | 14 | 2 | -1 | 6 | nt
CCOc1cccc(-c2cc(-c3n[nH]c(=S)n3CC)c3ccccc3n2)c1 | 53* | 30 | 2 | 43 | 4 | 26
CC(C)N1C(=O)N(c2cccc(Cl)c2)C(C)(O)CC1(C)C (configuration not stated) | 15 | -6 | 1 | 20 | 1 | nt
N#CC1(N2CCN(C(=O)c3ccccc3)CC2)CCCCC1 | 6 | -12 | 1 | 8 | -4 | nt
CCCCNC(=O)CNC(=S)N(Cc1ccccc1)Cc1cccs1 | 47* | 8 | 0 | 14 | -2 | 28
O=C(N[C@@H]1c2ccccc2CC[C@@H]1OCc1ccccc1)c1ccc(-c2ccccc2)cc1 | 3 | -28 | 1 | 19 | 6 | nt
O=c1c2cn[nH]c2nc(SCc2ccccc2F)n1-c1ccc(Br)cc1 | 42* | 23 | -3 | 39 | -3 | 23
